In ChEMBL document CHEMBL1149025, “Cytotoxic and antibacterial dihydrochalcones from Piper aduncum” (1994):
Converted amounts (≈) assume the structure as drawn.

Assays:
Assay type in all cases: functional
KB = assay: Cytotoxicity against human KB cells after 72 hrs; conditions: read-out: ED50 (the source's name)
How it was run: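 KB cells were grown in BME with 10% heat-inactivated FBS at 37° under 5% CO₂. Samples in DMSO (final 0.5%) were added at log growth phase, at five concentrations, for 72 h. Growth was measured by protein determination as a percentage of DMSO-only controls, corrected for starting cell number. Assays were run in duplicate, and ED₅₀ was taken from semilogarithmic plots of the averaged data.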

Micrococcus luteus = assay: Antibacterial activity against Micrococcus luteus ATCC 9341 by bioautographic assay
How it was run: (§1)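 Overnight 37° nutrient-broth cultures; the developed TLC plate was dipped in the bacterial suspension and held moist at 37° for 20 h. It was then sprayed with 0.5% iodonitrotetrazolium chloride in H₂O and kept a further 4 h moist at 37°. Pure compounds were spotted (3 mm) at 0.1–5 μg in CH₂Cl₂, with chloramphenicol as positive control.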

Escherichia coli = assay: Antibacterial activity against Escherichia coli ATCC 25922 by bioautographic assay
How it was run: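 Bioautography used an overnight 37° nutrient-broth culture, and the developed TLC plate was dipped in the suspension. It was incubated moist at 37° for 6 h, sprayed with 0.5% aqueous iodonitrotetrazolium chloride, then kept moist at room temperature for 15 h. White zones against pink colonies marked inhibition. Pure compounds were spotted (3 mm) at 0.1–5 μg in CH₂Cl₂, with chloramphenicol as positive control.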

Bacillus subtilis = assay: Antibacterial activity against Bacillus subtilis ATCC 6633 by bioautographic assay; how it was run: as §1
Biomphalaria glabrata = assay: Molluscicidal activity against Biomphalaria glabrata assessed as mortality after 24 hrs by microscopy
How it was run: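 Snails exposed to samples dissolved in 100 μl DMSO and diluted to 100 ml with distilled H₂O. After 24 h, snails counted dead when no heartbeat was seen under the microscope.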

Row | Structure (SMILES) | EC50 (KB) [µg/mL] | MIC (Micrococcus luteus) [µg] | MIC (Escherichia coli) [µg] | MIC (Bacillus subtilis) [µg] | LC100 (Biomphalaria glabrata) [ppm]
1 | COC(=O)c1ccc2c(c1)C[C@H](C(C)(C)O)O2 [ANODENDROIC ACID METHYL ESTER] | > 10 | >5 | >5 | 3.2 | –
2 | COc1cc([C@@H]2c3cc4c(cc3[C@H](O)[C@H]3COC(=O)[C@H]23)OCO4)cc(OC)c1OC [PODOFILOX] | 0.0003 (≈ 0.000724 µM) | – | – | – | –
3 | COc1cc(O)c(C(=O)CCc2ccc(O)cc2)c(O)c1 [ASEBOGENIN] | > 10 | 0.6 | >5 | 0.1 | 12
4 | COc1cc(O)c(C(=O)CCc2ccccc2)c(O)c1 | > 10 | 0.3 | >5 | 0.3 | >30
5 | COC(=O)c1ccc(O)c([C@H]2c3c(OC)cc(O)c(C(=O)CCc4ccccc4)c3O[C@@H]2C(C)(C)O)c1 [PIPERADUNCIN B] | 4.7 (≈ 9.28 µM) | 0.4 | >5 | 0.2 | –
6 | COc1cc(O)c(C(=O)CCc2ccccc2)c(O)c1Cc1c(OC)cc(O)c(C(=O)CCc2ccccc2)c1O [PIPERADUNCIN C] | > 10 | 3 | >5 | 1.5 | –
7 | COC(=O)c1ccc(O)c(C(C=C(C)C)c2c(OC)cc(O)c(C(=O)CCc3ccccc3)c2O)c1 (stereo not given) [PIPERADUNCIN A] | 2.3 (≈ 4.69 µM) | 1.6 | >5 | 1.6 | –
8 | O=C(N[C@H](CO)[C@H](O)c1ccc([N+](=O)[O-])cc1)C(Cl)Cl [CHLORAMPHENICOL] | – | 0.05 | 0.05 | 0.02 | –
9 | COc1cc(O)c2c(c1)O[C@H](c1ccc(O)cc1)CC2=O [SAKURANETIN] | 10 (≈ 34.9 µM) | 2 | >5 | 0.5 | >30
